This passage reports Activity, MIC and inhibition zone (IZ) results from ChEMBL document CHEMBL4359813, “Synthesis and antimycobacterial activity of imidazo[1,2-b][1,2,4,5]tetrazines” (2019).

By MIC is commonly meant the lowest concentration found to suppress growth. A lower MIC goes with greater potency.

Each structure is given as a SMILES string. Converted amounts (≈) assume the structure as drawn. The source made the active and inactive calls. No cut-off for these calls is given here.

The subject of experiment [1] is Mycolicibacterium smegmatis. Description: Antimycobacterial activity against Mycobacterium smegmatis atR33 assessed as decrease in drug resistance development at 100 nmol/disc after 2 to 3 days by paper disc method. It is filed as functional, organism-based. The essentials:
(§1)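 Mutant M. smegmatis strains were grown in Middlebrook 7H9/OADC/Tween/glycerol to OD600 1.2. Cultures were diluted 1:9:10 (culture:water:M290) and overlaid on M290 agar. Commercial or impregnated paper discs were applied and plates incubated 2–3 days at 37 °C. Inhibition halos were measured to 1 mm, run in triplicate, mean ± SD.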

In experiment [2] the test system is Mycolicibacterium smegmatis. Description: Antimycobacterial activity against Mycobacterium smegmatis atR14 in liquid medium after 48 hrs by two-fold serial dilution method. The format is functional. The settings on record: atR14, 48 h. The essentials: (§2)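 M. smegmatis resistant mutants were isolated on M290 agar containing 3.5-4× MIC of the test compound at 30°C and resistance was reconfirmed. MIC was then run in Lemco-Tw broth (Tween-80 0.05%). An overnight culture was diluted 1:200, and two-fold serial dilutions in DMSO were added. Plates were incubated at 37°C and 250 rpm for 48 h. MIC was read as the lowest concentration with no visible growth.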

Experiment [3] concerns Mycolicibacterium smegmatis. Put plainly: Antimycobacterial activity against Mycobacterium smegmatis atR1 assessed as decrease in drug resistance development at 100 nmol/disc after 2 to 3 days by paper disc method. The format is functional, organism-based. In outline: as §1
The test system of experiment [4] is Mycolicibacterium smegmatis. Put plainly: Antimycobacterial activity against Mycobacterium smegmatis atR37 in liquid medium after 48 hrs by two-fold serial dilution method. The format is functional. The settings on record: atR37, 48 h. In outline: as §2
Experiment [5] deals with Mycolicibacterium smegmatis. Put plainly: Antimycobacterial activity against Mycobacterium smegmatis atR1 in liquid medium after 48 hrs by two-fold serial dilution method. It is filed as functional. The following applies: atR1, 48 h. In outline: as §2
In experiment [6] the test system is Mycolicibacterium smegmatis. Put plainly: Antimycobacterial activity against Mycobacterium smegmatis atR9 in liquid medium after 48 hrs by two-fold serial dilution method. The settings on record: atR9, 48 h. It is filed as functional. The essentials:
as §2

In experiment [7] the test system is Mycolicibacterium smegmatis. Description: Antimycobacterial activity against Mycobacterium smegmatis atR37 assessed as decrease in drug resistance development at 100 nmol/disc after 2 to 3 days by paper disc method. It is filed as functional, organism-based. The essentials: (§3)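 Drug-resistant M. smegmatis mc2 155 mutants, isolated on M290 agar with 3.5-4× MIC of compound and resistance re-confirmed, grown in Middlebrook 7H9 (OADC, 0.1% Tween-80, 0.4% glycerol) to OD600 1.2. Diluted 1:9:10 culture:water:M290 and poured as top layer on M290 agar. Impregnated paper discs applied; 37 °C for 2–3 days. Halos measured to nearest 1 mm; triplicates, mean ± SD versus control strain.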

Experiment [8] has as its system Mycolicibacterium smegmatis. Description: Antimycobacterial activity against Mycobacterium smegmatis atR19 in liquid medium after 48 hrs by two-fold serial dilution method. The format is functional. The following applies: atR19, 48 h. The essentials:
as §2

Experiment [9] has as its system Mycolicibacterium smegmatis. Put plainly: Antimycobacterial activity against Mycobacterium smegmatis atR19 assessed as decrease in drug resistance development at 100 nmol/disc after 2 to 3 days by paper disc method. The format is functional, organism-based. The essentials:
as §1

In experiment [10] the test system is Mycolicibacterium smegmatis. Put plainly: Antimycobacterial activity against Mycobacterium smegmatis atR17 in liquid medium after 48 hrs by two-fold serial dilution method. The format is functional. The settings on record: atR17, 48 h. The essentials: as §2
Experiment [11] deals with Mycolicibacterium smegmatis. Put plainly: Antimycobacterial activity against Mycobacterium smegmatis atR17 assessed as decrease in drug resistance development at 100 nmol/disc after 2 to 3 days by paper disc method. The format is functional, organism-based. In outline:
as §1

In experiment [12] the test system is Mycolicibacterium smegmatis. Description: Antimycobacterial activity against Mycobacterium smegmatis atR11 in liquid medium after 48 hrs by two-fold serial dilution method. It is filed as functional. The following applies: atR11, 48 h. The essentials: as §2
Experiment [13] has as its system Mycolicibacterium smegmatis. Put plainly: Antimycobacterial activity against Mycobacterium smegmatis MC2 155 in liquid medium after 48 hrs by two-fold serial dilution method. It is filed as functional. The following applies: MC2 155, 48 h. In outline:
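M. smegmatis mc2 155 grown overnight in Lemco-Tw broth, diluted 1:200 in fresh broth. […] Top wells could carry 4% DMSO. Incubated 48 h at 37 °C with shaking at 250 rpm. MIC is the lowest concentration with no visible growth.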

Experiment [14] deals with Mycolicibacterium smegmatis. Put plainly: Antimycobacterial activity against Mycobacterium smegmatis atR40 assessed as decrease in drug resistance development at 100 nmol/disc after 2 to 3 days by paper disc method. It is filed as functional, organism-based. The essentials: as §3
Experiment [15] deals with Mycolicibacterium smegmatis. Put plainly: Antimycobacterial activity against Mycobacterium smegmatis atR10 in liquid medium after 48 hrs by two-fold serial dilution method. The following applies: atR10, 48 h. It is filed as functional. The essentials:
as §2

In experiment [16] the test system is Mycobacterium tuberculosis. Description: Antimycobacterial activity against Mycobacterium tuberculosis H37Rv in liquid medium. It is filed as functional. In outline: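 M. tuberculosis H37Rv; MIC determined in liquid medium on the automated Bactec MGIT 960 system.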
Experiment [17] deals with Mycolicibacterium smegmatis. Description: Antimycobacterial activity against Mycobacterium smegmatis atR9 assessed as decrease in drug resistance development at 100 nmol/disc after 2 to 3 days by paper disc method. It is filed as functional, organism-based. The essentials: as §3
For experiment [18], the system named is Mycolicibacterium smegmatis. Put plainly: Antimycobacterial activity against Mycobacterium smegmatis atR33 in liquid medium after 48 hrs by two-fold serial dilution method. The settings on record: atR33, 48 h. The format is functional. In outline: as §2
Experiment [19] has as its system Mycolicibacterium smegmatis. Put plainly: Antimycobacterial activity against Mycobacterium smegmatis atR8 assessed as decrease in drug resistance development at 100 nmol/disc after 2 to 3 days by paper disc method. The format is functional, organism-based. In outline:
as §3

For experiment [20], the system named is Mycolicibacterium smegmatis. Put plainly: Antimycobacterial activity against Mycobacterium smegmatis atR11 assessed as decrease in drug resistance development at 100 nmol/disc after 2 to 3 days by paper disc method. The format is functional, organism-based. In outline: as §1
Experiment [21] has as its system Mycolicibacterium smegmatis MC2 155. Description: Inhibition of STPK in Mycobacterium smegmatis MC2 155 expressing aminoglycoside phophotransferase-8 assessed as growth inhibition at 50 nmol/disk after 18 hrs in presence of kanamycin by paper disk method.
The subject of experiment [22] is Mycolicibacterium smegmatis. Description: Antimycobacterial activity against Mycobacterium smegmatis MC2 155 in solid medium by two-fold serial dilution method. It is filed as functional. In outline: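 M290 soybean-casein agar plates carried two-fold compound dilutions, 8–64 or 8–128 µg/ml, some with extra 20 or 25 µg/ml plates.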
The subject of experiment [23] is Mycolicibacterium smegmatis. Description: Antimycobacterial activity against Mycobacterium smegmatis atR2 in liquid medium after 48 hrs by two-fold serial dilution method. It is filed as functional. The following applies: atR2, 48 h. The essentials: as §2
Experiment [24] concerns Mycolicibacterium smegmatis. Put plainly: Antimycobacterial activity against Mycobacterium smegmatis atR10 assessed as decrease in drug resistance development at 100 nmol/disc after 2 to 3 days by paper disc method. The format is functional, organism-based. In outline: as §1
Experiment [25] has as its system Mycolicibacterium smegmatis. Put plainly: Antimycobacterial activity against Mycobacterium smegmatis atR14 assessed as decrease in drug resistance development at 100 nmol/disc after 2 to 3 days by paper disc method. The format is functional, organism-based. The essentials:
as §1

Experiment [26] relates to Mycolicibacterium smegmatis. Put plainly: Antimycobacterial activity against Mycobacterium smegmatis atR40 in liquid medium after 48 hrs by two-fold serial dilution method. It is filed as functional. The settings on record: atR40, 48 h. The essentials: as §2
The test system of experiment [27] is Mycolicibacterium smegmatis. Description: Antimycobacterial activity against Mycobacterium smegmatis atR2 assessed as decrease in drug resistance development at 100 nmol/disc after 2 to 3 days by paper disc method. It is filed as functional, organism-based. The essentials: as §1
The test system of experiment [28] is Mycolicibacterium smegmatis. Put plainly: Antimycobacterial activity against Mycobacterium smegmatis atR8 in liquid medium after 48 hrs by two-fold serial dilution method. The format is functional. The following applies: atR8, 48 h. In outline: as §2
Experiment [29] deals with Mycolicibacterium smegmatis. Put plainly: Antimycobacterial activity against Mycobacterium smegmatis atR40 assessed as decrease in drug resistance development at 5 ug/disc after 2 to 3 days by paper disc method. The format is functional, organism-based. The essentials:
as §3

Experiment [30] concerns Mycolicibacterium smegmatis. Description: Antimycobacterial activity against Mycobacterium smegmatis atR33 assessed as decrease in drug resistance development at 5 ug/disc after 2 to 3 days by paper disc method. It is filed as functional, organism-based. In outline:
as §3

In experiment [31] the test system is Mycolicibacterium smegmatis. Put plainly: Antimycobacterial activity against Mycobacterium smegmatis atR17 assessed as decrease in drug resistance development at 5 ug/disc after 2 to 3 days by paper disc method. The format is functional, organism-based. The essentials:
as §1

Experiment [32] has as its system Mycolicibacterium smegmatis. Put plainly: Antimycobacterial activity against Mycobacterium smegmatis atR10 assessed as decrease in drug resistance development at 5 ug/disc after 2 to 3 days by paper disc method. It is filed as functional, organism-based. The essentials: as §1
Experiment [33] deals with Mycolicibacterium smegmatis. Description: Antimycobacterial activity against Mycobacterium smegmatis atR14 assessed as decrease in drug resistance development at 5 ug/disc after 2 to 3 days by paper disc method. The format is functional, organism-based. In outline: as §1
In experiment [34] the test system is Mycolicibacterium smegmatis. Put plainly: Antimycobacterial activity against Mycobacterium smegmatis atR1 assessed as decrease in drug resistance development at 5 ug/disc after 2 to 3 days by paper disc method. It is filed as functional, organism-based. In outline:
as §1

Experiment [35] concerns Mycolicibacterium smegmatis. Description: Antimycobacterial activity against Mycobacterium smegmatis atR2 assessed as decrease in drug resistance development at 5 ug/disc after 2 to 3 days by paper disc method. The format is functional, organism-based. In outline: as §1
For experiment [36], the system named is Mycolicibacterium smegmatis. Put plainly: Antimycobacterial activity against Mycobacterium smegmatis atR11 assessed as decrease in drug resistance development at 5 ug/disc after 2 to 3 days by paper disc method. The format is functional, organism-based. In outline: as §1
Experiment [37] relates to Mycolicibacterium smegmatis. Put plainly: Antimycobacterial activity against Mycobacterium smegmatis atR8 assessed as decrease in drug resistance development at 5 ug/disc after 2 to 3 days by paper disc method. The format is functional, organism-based. In outline:
as §3

The subject of experiment [38] is Mycolicibacterium smegmatis MC2 155. Description: Inhibition of STPK in Mycobacterium smegmatis MC2 155 expressing aminoglycoside phophotransferase-8 assessed as growth inhibition at 350 microg/disk after 18 hrs by paper disk method.
The test system of experiment [39] is Mycolicibacterium smegmatis. Description: Antimycobacterial activity against Mycobacterium smegmatis atR37 assessed as decrease in drug resistance development at 5 ug/disc after 2 to 3 days by paper disc method. It is filed as functional, organism-based. The essentials: as §3
The test system of experiment [40] is Mycolicibacterium smegmatis. Description: Antimycobacterial activity against Mycobacterium smegmatis atR19 assessed as decrease in drug resistance development at 5 ug/disc after 2 to 3 days by paper disc method. The format is functional, organism-based. In outline: as §1

In the case of `Cc1cn(-c2nnc3ncc(SC(C)C)n3n2)cn1`, the result in experiment [1], in experiment [3], in [9], in experiment [11], in experiment [14] and in experiment [17] was inactive. Also, the outcome in experiment [19], in experiment [20], in experiment [24] and in experiment [25] was inactive. For the same molecule, the minimum inhibitory concentration (MIC) in experiment [2], in experiment [4], in [5], in experiment [6], in experiment [8] and in experiment [10] was 128 µg/mL (≈ 465 µM) throughout. In addition, the MIC in [12] stood at 256 µg/mL (≈ 930 µM); in [13], 232 µM (≈ 64 µg/mL); in experiment [15], 256 µg/mL (≈ 930 µM); in experiment [16] it was 90.8 µM (≈ 25 µg/mL); in experiment [18] it was 128 µg/mL (≈ 465 µM); in [22], 90.8 µM (≈ 25 µg/mL). Further, the values for the MIC in experiment [23], in [26] and in experiment [28] were 128 µg/mL (≈ 465 µM), 128 µg/mL (≈ 465 µM) and 256 µg/mL (≈ 930 µM), respectively. The outcome in [7] and in experiment [27] was Active. Also, the inhibition zone (IZ) in experiment [21] came to 13 mm.
As to `NC[C@H]1O[C@H](O[C@H]2[C@H](O)[C@@H](O[C@H]3O[C@H](CO)[C@@H](O)[C@H](N)[C@H]3O)[C@H](N)C[C@@H]2N)[C@H](O)[C@@H](O)[C@@H]1O`, the outcome in experiment [29], in [30], in experiment [31], in experiment [32], in experiment [33] and in experiment [34] was Active. For the same molecule, the result in experiment [35], in experiment [36], in experiment [37], in experiment [39] and in experiment [40] was Active. Besides, the inhibition zone (IZ) in experiment [38] is 9.3 mm.
